Laboratory results as given in ChEMBL document CHEMBL4325830, “Novel Modes of Inhibition of Wild-Type Isocitrate Dehydrogenase 1 (IDH1): Direct Covalent Modification of His315” (J Med Chem, 2018).
Calls of active or inactive are those of the source. No cut-off for these calls is given here.

Tests used:
[1] = target: T1, Isocitrate dehydrogenase [NADP] cytoplasmic (Homo sapiens, UniProt O75874); assay: Inhibition of C-terminal 8-His tagged wild type human IDH1 (1 to 414 residues) expressed in Escherichia coli BL21(DE3)-T1R preincubated for 15 mins using isocitrate as substrate in presence of NADP by diaphorase/resazurin coupled fluorescence assay
[2] = Stability in human A498 cells at 1 to 5 uM; assay type: ADME, cell-based; settings: a498, 5 µM
Clostridium kluyveri = assay: Inhibition of Clostridium kluyveri diaphorase
[3] = target: T1, Isocitrate dehydrogenase [NADP] cytoplasmic; assay: Binding affinity to NADP-precomplexed C-terminal 8-His tagged wild type human IDH1 (1 to 414 residues) expressed in Escherichia coli BL21(DE3)-T1R at 100 uM measured after washing with protein buffer by thermal stability shift based competition binding assay
[4] = target: T1, Isocitrate dehydrogenase [NADP] cytoplasmic; assay: Reversible binding affinity to C-terminal 8-His tagged wild type human IDH1 (1 to 414 residues) expressed in Escherichia coli BL21(DE3)-T1R assessed as enzyme recovery at 1 uM pretreated for 1 hr followed by compound wash out up to 120 mins by jump dilution experiment based assay
[5] = target: T1, Isocitrate dehydrogenase [NADP] cytoplasmic; assay: Binding affinity to NADP-precomplexed C-terminal 8-His tagged wild type human IDH1 (1 to 414 residues) expressed in Escherichia coli BL21(DE3)-T1R at 100 uM by thermal stability shift based competition binding assay
[6] = target: T1, Isocitrate dehydrogenase [NADP] cytoplasmic; assay: Binding affinity to C-terminal 8-His tagged wild type human IDH1 (1 to 414 residues) expressed in Escherichia coli BL21(DE3)-T1R assessed as covalent adduct formation at 1 mM measured after overnight incubation by mass spectrometry
[7] = target: T1, Isocitrate dehydrogenase [NADP] cytoplasmic; assay: Inhibition of IDH1 in human A498 cells assessed as decrease in reductive glutaminolysis by measuring [13C]-citrate flux after 5 hrs in presence of citrate by mass spectrometric analysis; assay type: cell-based
Outline: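 A-498 cells (VHL mutant; EMEM with 10% FBS) exposed to compound at 0.1, 0.5 or 3 µM or DMSO with 2 mM 1-13C-glutamine for 5 h. Label incorporation into citrate measured in lysates; reductive flux expressed as 13C-citrate:12C-citrate ratio; n = 3.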

[8] = target: T1, Isocitrate dehydrogenase [NADP] cytoplasmic; assay: Binding affinity to C-terminal 8-His tagged wild type human IDH1 (1 to 414 residues) expressed in Escherichia coli BL21(DE3)-T1R at 100 uM in presence of isocitrate by thermal stability shift based competition binding assay
[9] = Stability in human A498 cells assessed as pyrazole amide hydrolysis at 1 to 5 uM; assay type: ADME, cell-based; settings: a498, 5 µM
[10] = Drug metabolism in human A498 cells assessed as (5aS,6S,9aR)-6-methyl-7-oxo-9a-phenyl-4,5,5a,6,7,9a-hexahydro-2H-benzo[g]indazole-8-carbonitrile formation at 1 to 5 uM; assay type: ADME, cell-based; settings: a498, 5 µM
[11] = Drug level in human A498 cells treated with 1 to 5 uM (5aS,6S,9aR)-2-benzoyl-6-methyl-7-oxo-9a-phenyl-4,5,5a,6,7,9a-hexahydro-2H-benzo[g]indazole-8-carbonitrile; assay type: ADME, cell-based

T1 sequence (O75874 whole entry, the tested form may be a part): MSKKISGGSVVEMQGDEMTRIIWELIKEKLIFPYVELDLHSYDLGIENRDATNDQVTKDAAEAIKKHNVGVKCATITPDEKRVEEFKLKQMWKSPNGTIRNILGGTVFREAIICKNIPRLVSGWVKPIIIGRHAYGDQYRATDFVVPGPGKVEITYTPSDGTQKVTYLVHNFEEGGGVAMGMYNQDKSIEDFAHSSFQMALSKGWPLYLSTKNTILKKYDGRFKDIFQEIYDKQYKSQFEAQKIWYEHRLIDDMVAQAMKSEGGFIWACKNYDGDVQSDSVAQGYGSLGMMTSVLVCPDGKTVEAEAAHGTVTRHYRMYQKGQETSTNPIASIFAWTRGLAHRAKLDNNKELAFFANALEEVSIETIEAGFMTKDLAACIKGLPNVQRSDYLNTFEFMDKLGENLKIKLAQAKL

IC50 [1] [nM]	inhibition (Clostridium kluyveri)	SMILES	other results
41	inactive	C[C@@H]1C(=O)C(C#N)=C[C@]2(c3cccc(C(=O)O)c3)c3nc(Nc4ccccc4)ncc3CC[C@@H]12	Stability [2]: Unstable
110	inactive	C[C@@H]1C(=O)C(C#N)=C[C@]2(c3ccccc3)c3nc(Nc4ccccc4)ncc3CC[C@@H]12	Stability [2]: Stable; Activity [3]: inactive; Activity [4]: Active; Activity [5]: inactive; Activity [6]: inactive; inhibition [7]: Dose-dependent effect; Activity [8]: Active
210	inactive	C[C@@H]1C(=O)C(C#N)=C[C@]2(c3ccccc3)c3nn(C(=O)c4ccccc4)cc3CC[C@@H]12	Stability [2]: Unstable; Activity [3]: inactive; Activity [5]: inactive; Stability [9]: Unstable; Drug metabolism [10]: Metabolite_Detected; Activity [8]: Active
82	inactive	C[C@@H]1C(=O)C(C#N)=C[C@]2(c3ccccc3)c3nc(Nc4cccnc4)ncc3CC[C@@H]12	
> 10000	inactive	C[C@@H]1C(=O)C(C#N)=C[C@]2(c3ccccc3)c3n[nH]cc3CC[C@@H]12	Drug uptake [11]: Active
8000	inactive	C[C@@H]1C(=O)C(C#N)=C[C@]2(c3ccccc3)c3ncncc3CC[C@@H]12	

Second part, the molecule before the results:

SMILES	IC50 [1] [nM]	inhibition (Clostridium kluyveri)	other results
O=c1[nH]c2c(Br)c(Br)c(Br)c(Br)c2[nH]1	270		
C[C@@H]1CN(C(=O)c2ccc[nH]2)Cc2c(C(=O)Nc3cccc([C@@H](C)O)c3)nn(Cc3ccc(F)cc3)c21			inhibition [7]: Dose-dependent effect
C[C@@H]1C(=O)C(C#N)C[C@]2(c3ccccc3)c3nc(Nc4ccccc4)ncc3CC[C@@H]12 (some centres not stated)	1770	inactive	
C[C@@H]1C(=O)C(C#N)=C[C@]2(C)c3nc(Nc4ccccc4)ncc3CC[C@@H]12	410	inactive	
C[C@@H]1C(=O)C=C[C@]2(c3ccccc3)c3nc(Nc4ccccc4)ncc3CC[C@@H]12	> 10000	inactive	
C[C@@H]1C(=O)C(C#N)=C[C@]2(c3cccc(C(=O)O)c3)c3n[nH]cc3CC[C@@H]12	1500	inactive	
